Compounds with a hit are over-represented: about 9.4% of the library has one in this group of screens.
SKKanGAS inh – S. pyogenes SKKanGAS growth inhibitors in kanamycin, primary screen, streptokinase expression inhibitor project, SKKanGAS strain, BacTiter-Glo luminescence. 6 h. inhibition, % at 7.5 µM. actives 1.3% (n = 300,000);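 active = mean replicate score, as percent of positive control median, at least 50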;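 also: strain carries kanamycin resistance gene driven by streptokinase promoter and grows in 40 µg/ml kanamycin; loss of luminescence reflects streptokinase promoter inhibition or plain growth inhibition; 0% = median of DMSO wells and 100% = positive control at its reference dose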
Beta cell apopt – inhibitors of cytokine-induced beta cell apoptosis, primary screen, luminescence; actives 0.8% (n = 300,000); AID 435005, 2010; INS-1E cytokine-induced death, ATP luminescence, 48 h; percent of positive-control rescue, neutral wells zero; protection from apoptosis, % (no concentration beside the values);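 active = Every replicate reaches about 75%, or at least half do and their mean reaches it too, limit read from the data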;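 also: 0% = cytokine-treated negative control wells and 100% = positive control rescue; higher means more ATP so stronger rescue from cytokine killing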
Mdm2 MdmX PPI – inhibitors of human Mdm2-MdmX association, primary screen, cell-based, luminescence, split luciferase, SaOS-2, uHTS; inhibition, % at 8 µM; SaOS-2 split-luciferase Mdm2/MdmX complementation; actives 3% (n = 330,000); Protein Mdm4 (Homo sapiens) + E3 ubiquitin-protein ligase Mdm2 (Homo sapiens), …; AID 485346, 2010;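 active = inhibition of at least 50% at 8 µM in the primary screen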
Target sequence (O15151 whole entry, looked up): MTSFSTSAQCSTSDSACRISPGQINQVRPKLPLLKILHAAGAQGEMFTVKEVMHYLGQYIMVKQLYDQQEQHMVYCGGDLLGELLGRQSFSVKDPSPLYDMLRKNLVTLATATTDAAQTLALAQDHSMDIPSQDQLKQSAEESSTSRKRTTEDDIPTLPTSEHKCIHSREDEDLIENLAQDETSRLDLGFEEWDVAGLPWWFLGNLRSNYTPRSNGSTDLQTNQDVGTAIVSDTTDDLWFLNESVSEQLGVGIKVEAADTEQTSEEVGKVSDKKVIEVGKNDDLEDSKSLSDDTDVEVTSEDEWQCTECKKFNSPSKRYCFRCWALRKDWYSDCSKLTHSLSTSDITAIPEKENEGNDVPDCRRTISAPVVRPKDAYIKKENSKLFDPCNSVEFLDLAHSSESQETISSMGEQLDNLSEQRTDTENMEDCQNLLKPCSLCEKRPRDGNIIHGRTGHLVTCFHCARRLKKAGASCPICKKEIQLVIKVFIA
Target sequence (Q00987 whole entry, looked up): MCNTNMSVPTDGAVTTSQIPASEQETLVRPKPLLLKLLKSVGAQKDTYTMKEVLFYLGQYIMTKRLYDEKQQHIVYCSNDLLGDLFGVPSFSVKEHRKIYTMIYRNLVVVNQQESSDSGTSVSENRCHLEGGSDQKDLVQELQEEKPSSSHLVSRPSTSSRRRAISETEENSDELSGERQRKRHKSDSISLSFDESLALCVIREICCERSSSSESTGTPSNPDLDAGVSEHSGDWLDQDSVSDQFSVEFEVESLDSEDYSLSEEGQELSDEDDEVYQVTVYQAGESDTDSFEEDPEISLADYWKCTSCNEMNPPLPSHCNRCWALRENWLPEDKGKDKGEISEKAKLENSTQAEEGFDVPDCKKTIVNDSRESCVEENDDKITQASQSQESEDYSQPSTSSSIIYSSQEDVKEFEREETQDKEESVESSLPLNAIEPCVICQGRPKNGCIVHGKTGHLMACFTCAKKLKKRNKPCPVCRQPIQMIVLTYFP
T cruzi inh – inhibitors of intracellular T. cruzi growth, primary screen, luminescence, NIH3T3 host cells; T. cruzi beta-gal in NIH3T3, 90 h; inhibition, % (no concentration beside the values); actives 1.4% (n = 300,000); AID 1885, 2009;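 active = mean inhibition across valid replicates above about 55%, limit read from the data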;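 also: signal also drops with host cell toxicity which is not excluded here; 0% = plate median of DMSO wells and 100% = zero luminescence signal; higher percent means less beta-gal luminescence so fewer parasites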
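Assay system: NIH/3T3 fibroblasts plus reporter T. cruzi. Amount: NIH/3T3 cells, 5,000 per well. Buffer or medium: DMEM, 2% fetal bovine serum. Doses: compound pinned at 50 nL/well, DMSO. Schedule: ≥90 h infection period, 3 h prior cell attachment. Signal: luminescent β-galactosidase signal after 60 min lysis. Read-out: parasite load inhibition, %.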
CSC inhib – cancer stem cell viability inhibitors, primary screen, luminescence. cancer stem cell-like cells viability. AID 2717, 2010. inhibition, % at 7.5 µM. actives 1.1% (n = 300,000); in the data active = inhibition above about 75%; tested in HMLE shEcad cells
L major viab – Leishmania major promastigote growth inhibition, primary screen. actives 9% (n = 200,000). inhibition, % at 10 µM. Leishmania major promastigotes, resazurin fluorescence viability; in the data active = inhibition above about 50%;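 also: promastigotes grown with compound for 44 hours at 28 °C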
The depositor's hits bear a star; ? = inconclusive; . = no result shown.

SMILES	SKKanGAS inh	Beta cell apopt	Mdm2 MdmX PPI	T cruzi inh	CSC inhib	L major viab
Fc1ccccc1OCCCCN1CCCCC1	-3	2	-10	18	-18	.
Cc1ccc(C2C=NN(c3ccccc3)C2=O)cc1 (stereo not given)	10	-7	-24	1	.	-14
COc1cc(-c2c(C#N)c(N)nc3c2c(C)nn3-c2ccc(C)c(C)c2)cc(OC)c1OC	50*	14	45	45	12	13
CCN(CC)P(=O)(Nc1cccc(C(F)(F)F)c1)c1ccc(N(C)C)cc1NC(=O)c1ccco1 (stereo not given)	13	10	27	55*	2	91*
CCc1nc(NCc2ccc3c(c2)OCO3)c2oc3ccccc3c2n1	17	-2	9	33	-17	72*
O=C(N/N=C/c1c[nH]c2ccccc12)C1CC1c1ccccc1 (stereo not given)	7	-9	17	-1	.	-2
CCOC(=O)C1=C(COC(=O)CSc2ccc(C)cc2C)NC(=O)NC1C (stereo not given)	.	.	4	.	.	.
O=C(N/N=C/c1cccs1)c1ccc2ccccc2c1	-4	3	25	-13	3	.
Cc1ccc(NC(=O)CCSc2nnc(C)s2)cc1	-2	.	20	-11	-3	1
O=[N+]([O-])c1ccc(C2=NN(CCO)C(=Nc3ccc(OC(F)(F)F)cc3)SC2)cc1	28	-10	18	9	89*	.
O=c1oc2cc(O)ccc2cc1-c1nc2c(s1)CCc1ccccc1-2	.	0	.	.	83*	-12
O=C(CN(c1ccc(F)cc1)S(=O)(=O)c1ccc2c(c1)OCCO2)NCc1cccnc1	-9	-7	24	-14	-13	29
COc1cc(OC)cc(C(=O)Nc2ccc(S(=O)(=O)Nc3ccccn3)cc2)c1	0	-2	26	6	.	.
CC(=O)NC1(c2nnnn2CCOC(=O)Nc2ccc(Cl)cc2)CCCC1	-1	8	32	-8	-9	-5
CC1CN(c2cc(-c3ccccc3)c3ccccc3n2)CC(C)O1 (stereo not given)	26	2	18	26	23	100*
O=C(Cc1ccc(Br)cc1)Nc1cccc(Cl)c1	-5	.	19	21	7	10
Cc1cc(C(=O)N/N=C/c2ccc([N+](=O)[O-])s2)n[nH]1	109*	.	21	57*	.	.
CCOc1cc(/C=C2\C(=O)N(c3nc(-c4ccc(Br)cc4)cs3)N=C2c2ccccc2)ccc1O	73*	.	11	11	99*	100*
O=C(CCN1CCCCC1)N/N=C/c1ccc(Br)cc1	-8	2	12	-10	-7	83*
CCOc1c(OC(C)=O)ccc(/C=C/c2ccc3cccc(OC)c3n2)c1[N+](=O)[O-]	3	-10	-51	-7	43	-1
CCN1CCN(c2ccc(S(=O)(=O)N3CCCCC3)cc2NC(=O)c2ccccc2)CC1	-1	3	26	31	.	.
CC(C)(C)n1nnnc1C(c1cccnc1)N1CCN(C(=O)c2ccco2)CC1 (stereo not given)	2	1	-3	-3	-21	68*
COc1cc(/C=N/NC(=O)c2cc(C34CC5CC(CC(C5)C3)C4)[nH]n2)ccc1O	7	-6	19	2	101*	5
COc1ccc(C(=O)OCC(O)COC(=O)c2ccc(OC)cc2)cc1	-16	-5	21	-22	14	.
CCn1ncc([N+](=O)[O-])c1C(=O)Nc1cc(C)on1	1	3	10	-12	8	92*
SMILES	SKKanGAS inh	Beta cell apopt	Mdm2 MdmX PPI	T cruzi inh	CSC inhib	L major viab
CN1/C(=C\C(=O)CN2C(=O)NC3(CCCCCC3)C2=O)C(C)(C)c2ccccc21	4	113*	-3	38	-10	96*
CCc1nc(SCC(=O)c2cccc([N+](=O)[O-])c2)n[nH]1	7	-7	-30	2	-2	61*
O=C1C2C3C=CC(c4ccccc4)(C2C(=O)N1c1cccc(Cl)c1)C1C(=O)N(c2cccc(Cl)c2)C(=O)C31 (stereo not given)	8	-4	21	18	-4	68*
CCN(CC(=O)NCc1cccs1)C(=O)c1cccc(S(=O)(=O)N(C)C)c1	.	-1	10	.	-17	.
COc1ccc([C@@H]2COc3c(ccc4c3C=CC(C)(C)O4)C2)c(OC)c1	3	10	-27	-17	-17	.
COc1ccc(-c2cc(C(=O)OCC(=O)N(C)C3CCS(=O)(=O)C3)c3ccccc3n2)cc1OC (stereo not given)	2	1	16	-5	.	-2
O=C(NCc1ccc2c(c1)OCO2)C(=O)NC1CCCCC1	3	-2	-2	-13	-17	-7
C/C(=N\Nc1ccc(F)cc1F)c1ccc(N2CCOCC2)cc1	-7	-2	-68	-4	1	-9
COCCN1C(=O)/C(=C/c2ccc(OCc3ccc(C(=O)O)cc3)c(OC)c2)SC1=Nc1ccccc1	91*	.	-14	19	19	-2
Fc1ccc(COc2cccc(CNCc3ccncc3)c2)cc1	4	25	-7	60*	-6	96*
Cn1c(N2CCOCC2)c(/C=N/O)c2ccccc21	3	4	16	-27	3	3
Cc1csc(NC(=O)c2ccc(C)c([N+](=O)[O-])c2)n1	-1	2	-156	-17	-6	15
O=[N+]([O-])c1nn(-c2ccc3c(c2)OCCO3)n(O)c1=NCCC1=CCCCC1	14	-12	-26	94*	?	63*
CCNc1ccc(Br)cc(C(=O)/C=C/c2c(Cl)cccc2Cl)c1=O	-9	2	26	0	-2	100*
COc1ccc(-n2cc(CNCCCn3ccnc3)c(-c3ccccc3Cl)n2)cc1	-2	3	18	18	6	100*
Cc1cc(C(=O)NNC(=O)c2nn(C)c(=O)c3ccccc23)c(C)o1	-2	0	5	-10	-7	65*
CCC1=Nc2cc(C(=O)NCc3ccco3)ccc2Sc2ccccc21	10	-2	35	0	49	70*
CN(c1ccccc1)S(=O)(=O)c1ccc(NC(=O)c2cccs2)cc1	-5	.	8	25	-13	5
CCOC(=O)c1ccc(NC(=S)N2CCSC2c2ccc(Br)cc2)cc1 (stereo not given)	5	1	8	-5	-11	87*
Cc1cc(NCCCn2ccnc2)n2nc(-c3ccc(Cl)cc3)cc2n1	8	15	4	25	27	44
O=C1C=C(c2ccc3c(c2)OCO3)C[C@@H](c2ccc3c(c2)OCO3)C1	.	-28	5	.	-13	.
